# bCat KO growth – beta-catenin-lacking colon tumor cell growth suppression; 1.5% of 140,000 active; HCT116 beta-catenin knockout viability, CellTiter-Glo, 60 h; stronger effect = lower value; viability, % at 10 µM;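 active = viability at or under a set limit, the compound median less 4 SD, cut at about 6% in these data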;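 also: 0% = Hyamine 1622 control at 20 µM and 100% = untreated cell control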
# HUVEC inhibit – human endothelial cell proliferation inhibition. HUVEC proliferation, CellTiter-Glo luminescence, 72 h; stronger effect = lower value. 1.1% of 86,000 active. viability, % at 10 µM (by protocol);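 active = viability at or below 30%; inactive = viability above 30%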;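 also: 100% = median luminescence of DMSO-only cell control wells on each plate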
# PTK2B oligo ant – Pyk2 (human) oligomerization antagonism. z-score (the deposit names both 25 µM and 10 µM). Q293 cells, Pyk2 FERM NanoBiT luminescence; stronger effect = lower value. Q14289. 0.83% of 99,000 active. AID 1347419;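 active = Z-score of -3 or lower, scaled per plate to the spread of control and sample wells; inactive = z-score above -3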;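 also: negative z-score means lost luminescence so less FERM oligomerization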
# Target sequence (Q14289 whole entry, looked up): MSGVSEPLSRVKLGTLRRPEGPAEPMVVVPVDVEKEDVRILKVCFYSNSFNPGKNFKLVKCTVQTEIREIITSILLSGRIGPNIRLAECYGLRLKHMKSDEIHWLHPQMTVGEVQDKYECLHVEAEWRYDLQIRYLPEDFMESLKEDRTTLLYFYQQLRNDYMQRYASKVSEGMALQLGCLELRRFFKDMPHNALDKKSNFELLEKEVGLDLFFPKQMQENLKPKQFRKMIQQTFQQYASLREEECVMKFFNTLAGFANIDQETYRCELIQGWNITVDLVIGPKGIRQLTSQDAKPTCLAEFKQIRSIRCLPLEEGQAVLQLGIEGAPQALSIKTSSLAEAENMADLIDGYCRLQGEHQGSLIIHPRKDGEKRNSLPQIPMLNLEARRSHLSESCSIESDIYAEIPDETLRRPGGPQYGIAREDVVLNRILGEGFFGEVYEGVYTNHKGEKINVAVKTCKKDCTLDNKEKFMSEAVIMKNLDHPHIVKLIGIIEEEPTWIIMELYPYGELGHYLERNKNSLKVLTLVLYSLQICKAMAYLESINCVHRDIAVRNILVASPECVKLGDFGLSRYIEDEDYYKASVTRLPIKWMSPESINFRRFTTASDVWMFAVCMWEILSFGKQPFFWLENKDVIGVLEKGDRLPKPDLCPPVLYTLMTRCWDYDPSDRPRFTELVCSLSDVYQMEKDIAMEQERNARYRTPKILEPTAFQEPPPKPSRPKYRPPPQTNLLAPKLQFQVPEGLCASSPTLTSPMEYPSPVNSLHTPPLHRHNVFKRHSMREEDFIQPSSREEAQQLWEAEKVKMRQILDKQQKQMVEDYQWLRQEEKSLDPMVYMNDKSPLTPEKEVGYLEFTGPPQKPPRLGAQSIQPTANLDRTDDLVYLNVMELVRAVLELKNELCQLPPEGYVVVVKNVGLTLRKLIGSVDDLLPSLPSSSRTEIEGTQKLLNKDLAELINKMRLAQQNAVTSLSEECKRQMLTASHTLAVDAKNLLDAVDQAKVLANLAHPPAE
# H69AR growth 86K – blocks growth of human H69AR lung tumor cells | viability, % at 10 µM | H69AR lung tumor viability, ATP luminescence, 72 h; stronger effect = lower value | 6% of 85,000 active;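 active = viability at or below 40%; inactive = viability above 40%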;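 also: multidrug resistant small cell line overexpressing MRP-1 efflux transporter; 100% = mean luminescence of untreated control wells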
# Lung fibro prol – blocks proliferation of human lung fibroblasts; LL 47 human lung fibroblast viability, ATP luminescence; stronger effect = lower value; viability, % at 10 µM; 1.1% of 85,000 active; AID 719;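 active = viability at or below 50% in the single dose screen; inactive = viability above 50%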;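 also: compound exposure lasted 72 h before the ATP readout; 100% = median luminescence of untreated cell-only wells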
#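 material = human LL 47 lung fibroblast cells | dosing = compounds added from tenfold dosing solution, 0.1% DMSO final | timing = overnight cell rest, 72 h compound treatment at 37 °C | measured by = CellTiter-Glo luminescence measuring cellular ATP | evaluation = % viability versus median cells-only luminescence | control set = cell-only wells, no compound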
# PTEN del growth – growth suppressors of cells with PTEN tumor suppressor deletion | HCT116 PTEN-null viability, CellTiter-Glo, 60 h; stronger effect = lower value | viability, % at 10 µM | 1.2% of 140,000 active | AID 827;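 active = viability at or below a set limit, 4 SD under the median of all tested compounds, cut at about 3.7% in these data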;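 also: PTEN knockout HCT116 line with beta catenin targeted HCT116 as companion control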
# * hit, by the source's call; nt = not tested or not shown. This excerpt belongs to a sample that is enriched for hits.
SMILES,bCat KO growth,HUVEC inhibit,PTK2B oligo ant,H69AR growth 86K,Lung fibro prol,PTEN del growth
Cc1ccc(C(=O)Nc2ccc(Cl)cn2)cc1,44.3,63.5,-0.64,24.5*,79.0,40.1
CCOc1ccc(NC(=O)c2ccncc2)cc1,86.9,103.0,1.57,111.4,111.4,85.1
COc1cc2c(cc1OC)C(c1ccc(-c3cc(Cl)ccc3Cl)o1)=NCC2,6.7,76.8,0.87,55.9,84.5,3.3*
O=S(=O)(NC1=NCCC1)c1cccc(NS(=O)(=O)c2ccc(OC(F)(F)F)cc2)c1,88.5,nt,0.07,nt,nt,96.3
S=C(NN=C(C1CC1)C1CC1)Nc1ccccc1,108.6,92.4,-0.57,92.9,94.9,91.6
O=S(=O)(Cc1ccccc1)c1cnc2ccccc2n1,24.1,93.0,-0.41,7.1*,92.1,11.7
COc1ccc(NC(=O)CN2CCN(C3c4ccccc4-c4ccccc43)CC2)cc1,81.4,81.7,-0.41,77.9,95.8,72.6
CCOc1ccc(S(=O)(=O)Nc2ccccc2C(=O)NCC2CCCO2)cc1 (configuration not stated),99.9,104.0,-0.5,97.0,97.1,88.1
COc1ccc(C2c3ccc4ccccc4c3Oc3ncn(CCN4CCOCC4)c(=N)c32)cc1 (configuration not stated),2.1*,2.1*,-2.21,1.9*,3.2*,1.8*
CCOC(=O)N1CCC(n2c(SCC(=O)NCc3ccccc3)nc3ccccc3c2=O)CC1,68.2,96.2,-0.32,57.5,90.7,63.0
Cc1cccc(/C=N\NC(=O)c2sccc2-n2cccc2)c1,88.8,nt,-0.01,nt,nt,81.7
OC(CN1CCOCC1)CN(c1ccccc1)c1ccccc1 (configuration not stated),94.2,103.0,-0.24,87.6,87.3,97.8
COc1ccc(-c2cc(C#N)nc(Oc3ccc(Cl)cc3)n2)cc1,55.9,nt,nt,nt,nt,65.7
COc1cccc(Cn2c(-c3nonc3N)nc3ccccc32)c1,26.7,65.2,-2.6,24.4*,51.0,28.2
C=CCn1c(=O)c2c(C)c(C)sc2n2c(Nc3ccccc3)nnc12,86.2,106.6,-3.03*,76.5,99.1,89.6
CCCC(=O)NC(c1cccs1)c1cc([N+](=O)[O-])c2cccnc2c1O (configuration not stated),5.5*,nt,nt,nt,nt,4.0
CC(C)CNC(=S)NC(=O)c1ccc(Cl)cc1Cl,90.6,nt,nt,nt,nt,100.1
CCOc1ccc2[nH]c(=O)c(CN(Cc3cccs3)C(CC)c3nnnn3C(C)(C)CC)cc2c1 (configuration not stated),29.8,55.6,0.58,4.9*,61.8,17.7
CCOC(=O)c1c(C)[nH]c(C=O)c1Cc1cccc(Cl)c1,65.0,nt,nt,nt,nt,60.1
Cc1c(C(=O)OCC(C)C)[nH]c2c1C(=O)CC(c1cccs1)C2 (configuration not stated),12.8,44.9,0.46,20.9*,51.6,15.4
COc1ccc(-c2c[n+]3c4n2CCCCC4=C(c2ccc(Br)cc2)C3)cc1,6.7,nt,2.3,nt,nt,7.0
Cc1sc2ncnc(SCc3ccco3)c2c1C,89.1,87.2,-0.33,79.2,95.7,90.8
O=C(CSc1ccc2nnc(-c3ccc(F)cc3)n2n1)N1CCCc2ccccc21,79.6,nt,nt,nt,nt,64.5
CCC(C)Sc1nc2c(cnn2-c2ccc(C)c(C)c2)c(=O)[nH]1 (configuration not stated),80.5,nt,nt,nt,nt,68.4
O=C(c1cc(C2CC2)nc2ccc(Br)cc12)N1N=C(C(F)F)CC1(O)C(F)F (configuration not stated),19.4,28.6*,-3.32*,16.7*,54.0,5.9
C/C(CC(=O)Nc1c(C)cc(C)cc1C)=N\NC(=O)c1cnccn1,82.6,nt,nt,nt,nt,93.0
O=c1c2ccccc2n(Cc2ccc(F)cc2)c(=O)n1C1CCCC1,63.8,96.2,-1.29,38.0*,107.6,57.9
CCN(Cc1ccccc1)S(=O)(=O)c1ccc(C(=O)Nc2nnc(-c3ccccc3OC)o2)cc1,23.5,65.2,-3.91*,50.8,78.2,17.8
COc1ccc(Cl)cc1NC(=O)Cn1c(=O)n2nc(C)nc2c2ccccc21,93.3,93.5,nt,0.9*,102.7,87.6

# Screening data from PubChem.
